Data published in ChEMBL document CHEMBL1138829, “Conformationally constrained analogues of diacylglycerol. 21. A solid-phase method of synthesis of diacylglycerol lactones as a prelude to a combinatorial approach for the synthesis of protein kinase C isozyme-specific ligands” (J Med Chem, 2004).

Legend:
[1] = Partition coefficient (logP); type: physicochemical; details: octanol/water
[2] = target: T1, Protein kinase C alpha type (Homo sapiens, UniProt P17252); assay: (§1) Displacement of [20-3H]phorbol-12,13-dibutyrate (PDBu) from a recombinant protein kinase C alpha with phosphatidylserine
Outline: (§2)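 Competition binding against [20-3H]PDBu using intact recombinant single isozyme PKC-alpha in presence of phosphatidylserine; tested as crude resin-cleaved and purified samples. ID50 obtained by least-squares fit of theoretical sigmoidal competition curve; Ki calculated from ID50 via standard relationship.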

[3] = target: T1, Protein kinase C alpha type; assay: as §1; outline: as §2; remark: listed apart in the source
[4] = target: T1, Protein kinase C alpha type; assay: as §1; outline: as §2; remark: listed apart in the source

Row | Structure (SMILES) | logP [1] | Ki [2] | Ki [3] | Ki [4]
1 | O=C1OC(CO)(COC(=O)c2ccccc2)C/C1=C/c1ccc(-c2ccccc2)cc1 (configuration not stated) | 3.9 | 0.041 µM | 0.0141 µM | 
2 | CCCCCCCCC/C=C1/CC(CO)(COC(=O)c2ccccc2)OC1=O (configuration not stated) | 4.85 |  | 0.0203 µM | 0.037 µM
3 | CCCCCCCC/C=C1/CC(CO)(COC(=O)c2ccccc2)OC1=O (configuration not stated) | 4.36 | 0.0456 µM | 0.0257 µM | 
4 | O=C(Cc1ccccc1)OCC1(CO)C/C(=C/c2ccc(-c3ccccc3)cc2)C(=O)O1 (configuration not stated) | 4.15 | 0.152 µM | 0.048 µM | 
5 | CCCCCCCC/C=C1/CC(CO)(COC(=O)Cc2ccccc2)OC1=O (configuration not stated) | 4.61 | 0.145 µM | 0.0433 µM | 
6 | O=C1OC(CO)(COC(=O)c2ccc(-c3ccccc3)cc2)C/C1=C/c1ccc(-c2ccccc2)cc1 (configuration not stated) | 5.66 | 0.0839 µM | 0.0227 µM | 
7 | CCCCCCCC/C=C1/CC(CO)(COC(=O)c2ccc(-c3ccccc3)cc2)OC1=O (configuration not stated) | 6.12 | 0.0418 µM | 0.028 µM | 
8 | CCCCCCCCC/C=C1/CC(CO)(COC(=O)c2ccc(-c3ccccc3)cc2)OC1=O (configuration not stated) | 6.61 |  | 0.0191 µM | 0.0524 µM
9 | CCCCCCCCC/C=C1/CC(CO)(COC(=O)Cc2ccccc2)OC1=O (configuration not stated) | 5.1 |  | 0.0438 µM | 0.0925 µM
